High-throughput results: PubChem BioAssay, several laboratories
TPT1 inh: Candida albicans TPT1 enzyme inhibitors, primary screen, biochemical, fluorescence polarization | inhibition, % at 5 µM | actives 0.81% (n = 300,000) | AID 1962, 2009 | tRNA 2'-phosphotransferase TPT1 (Candida albicans SC5314) | recombinant caTPT1, FP RNA substrate dephosphorylation;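 active = inhibition above the mean of all tested compounds plus 3 SD, set per screening campaign, cut at about 24% in these data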;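 also: plate controls were DMSO alone for no effect and ferristatin control at 100 nM for full effect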
IDE cell activ: human IDE activators in live cells, primary screen, fluorescence polarization, HEK cells, FAbeta-B substrate. Insulin-degrading enzyme (Homo sapiens), P14735. FAbeta-B cleavage; 0% vehicle, 100% cell-free pure enzyme wells. activation, % at 5.96 µM. actives 0.073% (n = 340,000). AID 493087, 2011;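 active = activation above the mean of all tested compounds plus 3 SD, set per screening campaign, cut at about 17% in these data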
Target sequence (P14735 whole entry, looked up): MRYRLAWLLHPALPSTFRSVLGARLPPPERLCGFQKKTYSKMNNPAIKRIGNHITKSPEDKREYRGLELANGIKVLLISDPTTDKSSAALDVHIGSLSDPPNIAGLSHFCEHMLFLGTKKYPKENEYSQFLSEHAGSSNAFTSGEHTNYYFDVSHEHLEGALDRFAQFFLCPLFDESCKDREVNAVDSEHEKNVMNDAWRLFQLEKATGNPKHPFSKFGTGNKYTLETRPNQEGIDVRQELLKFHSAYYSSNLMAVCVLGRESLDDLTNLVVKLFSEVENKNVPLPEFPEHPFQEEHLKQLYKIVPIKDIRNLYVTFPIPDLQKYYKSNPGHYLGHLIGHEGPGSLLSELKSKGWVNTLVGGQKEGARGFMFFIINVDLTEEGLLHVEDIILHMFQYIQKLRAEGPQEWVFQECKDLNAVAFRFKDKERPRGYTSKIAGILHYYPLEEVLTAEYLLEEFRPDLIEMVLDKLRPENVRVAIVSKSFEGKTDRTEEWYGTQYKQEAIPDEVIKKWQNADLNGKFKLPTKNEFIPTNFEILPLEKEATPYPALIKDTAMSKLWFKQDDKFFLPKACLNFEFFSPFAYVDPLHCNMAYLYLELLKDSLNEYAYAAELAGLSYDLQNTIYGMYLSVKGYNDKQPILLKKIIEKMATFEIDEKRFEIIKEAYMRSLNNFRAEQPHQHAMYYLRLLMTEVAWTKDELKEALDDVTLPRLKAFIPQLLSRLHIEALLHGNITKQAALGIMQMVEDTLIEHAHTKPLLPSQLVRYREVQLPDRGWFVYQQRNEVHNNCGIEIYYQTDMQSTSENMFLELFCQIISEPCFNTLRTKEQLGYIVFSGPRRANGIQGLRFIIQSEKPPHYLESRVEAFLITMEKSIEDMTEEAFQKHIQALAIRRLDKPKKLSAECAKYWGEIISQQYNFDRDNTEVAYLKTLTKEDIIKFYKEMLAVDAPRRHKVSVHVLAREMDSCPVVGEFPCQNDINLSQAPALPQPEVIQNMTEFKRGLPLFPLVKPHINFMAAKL
CSN deneddyl inh: inhibitors of CSN-mediated cullin deneddylation, primary screen, biochemical, fluorescence polarization, uHTS. Purified CSN, SCF-Nedd8-OG deneddylation. COP9 signalosome complex subunit 5 (Homo sapiens), Q92905. actives 0.38% (n = 360,000). AID 651999, 2013. inhibition, % at 12.5 µM;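 active = pattern-corrected inhibition above about 35%, with an unprinted fluorescence ratio check between 0.5 and 1.5, limit read from the data, passing the limit was not always enough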;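 also: 0% = enzyme with substrate and 100% = substrate without enzyme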
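Material: purified human Csn5 enzyme expressed in HEK293T cells / Medium: Tris buffer pH 7.5, NaCl, DTT, Tween-20, trehalose, ovalbumin / Compound dosing: 12.5 µM single point / Schedule: 90 min incubation of compound, enzyme and substrate at room temperature / Signal: fluorescence polarization of the substrate / Control set: no-enzyme wells high, enzyme-with-substrate wells low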
Rpn11 block: Rpn11 (PSMD14) deubiquitinase inhibitors, primary screen, biochemical, fluorescence polarization, uHTS | 26S proteasome non-ATPase regulatory subunit 14 (Homo sapiens), O00487 | actives 0.59% (n = 360,000) | inhibition, % at 20 µM | human 26S proteasome, Ub4-pepOG fluorescence polarization; 20S core pre-blocked with epoxomicin;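 active = inhibition at 20 µM, scaled to each plate's controls, above about 33%, limit read from the data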
HNF4A DNA FP: change in binding of human HNF4A to DNA, primary screen, biochemical, fluorescence polarization, FITC-DNA. 1 h. AID 1224865, 2016. Hepatocyte nuclear factor 4-alpha (Homo sapiens), P41235. activity change, % at 10 µM. actives 0.3% (n = 360,000); in the data active = activity change above about 30%, passing the limit was not always enough
IDE inh: human IDE inhibitors in live cells, primary screen, fluorescence polarization, HEK cells, FAbetaB substrate. Insulin-degrading enzyme (Homo sapiens), P14735. FAbetaB cleavage. inhibition, % at 5.59 µM. actives 0.41% (n = 320,000);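 active = percent inhibition above the average of all tested compounds plus 3 SD, set per screening campaign, cut at about 16% in these data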;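 also: IDE supplied by intact live HEK cells; FP after avidin binding of uncleaved biotin substrate so inhibition keeps polarization high; 0% = DMSO wells and 100% = 60 µM reference IDE inhibitor Ii1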
* = called active by the depositor; · = no result shown. Sampled rows, rich in hits. Any-hit rate of the full collection: about 1.7%.

SMILES	TPT1 inh	IDE cell activ	CSN deneddyl inh	Rpn11 block	HNF4A DNA FP	IDE inh
O=C1CCCc2nc(N3CCN(C(=O)c4ccco4)CC3)ncc21	-1.8	-1.8	-1.7	-1.5	3.0	3.2
CC1CC(=O)N(c2ccc(NCc3ccc(Cl)cc3)c([N+](=O)[O-])c2)C1=O (stereo not given)	1.0	5.7	39.3*	·	-2.7	1.5
Cc1cccc(C(=O)NCCNc2nc3cc(C)c(C)cc3cc2C)c1	2.2	-0.5	6.5	-0.4	60.4*	1.2
CCn1c(O)c(/C=C/C=C/C=Nc2ccccc2)sc1=S	11.6	1.8	11.4	37.9	18.1	-3.3
C#CCOCCOCCOCCNc1nc(N2CCN(C(=O)CCCCCCCCCCNC(=O)[C@H]([C@@H](C)CC)n3cc(CCCCCN)nn3)CC2)nc(N2CCN(C(=O)CCCCCCCCCCNC(=O)[C@H]([C@@H](C)CC)n3cc(CCCCN=C(N)N)nn3)CC2)n1	0.3	51.1*	116.4*	88.2*	153.3	-4.9
COc1ccc(-c2cc(C#N)nc(N3CCNCC3)n2)cc1	-2.9	2.1	2.7	11.0	43.1*	0.5
CN(C(=O)c1ccnn1C)C1CCCN(Cc2ccccc2F)C1 (stereo not given)	·	-1.6	-0.2	-10.2	-3.2	·
O=C(CCC(=O)Nc1ccccc1Cl)NNC(=O)C1CCCCC1	·	3.2	-7.7	-4.0	7.0	-1.9
COc1ccc(C2CC(c3ccc(F)cc3)=NN2c2ccccc2)cc1OC (stereo not given)	9.7	2.0	3.5	42.4*	16.4	6.3
C#CCN(C[C@@H]1[C@@H](OC(=O)Nc2c(C)noc2C)[C@@H](OC(=O)Nc2c(C)noc2C)Cn2c(=O)n(CCCCCC)c(=O)n21)S(=O)(=O)c1ccc(C)cc1	·	·	7.0	14.1	0.9	·
CCCCCC[n+]1ccccc1/C=C/c1ccc(N(C)C)cc1	·	·	99.8	·	120.7*	·
O=S1(=O)CCOC[C@H](c2ccccc2)N1Cc1ccccc1	1.0	1.9	-2.8	-1.3	-0.1	3.1
CCC(=O)Nc1nc2ccc(NC(C)=O)cc2s1	-2.1	-0.9	-0.2	1.9	0.7	3.9
CCc1ccc(N2CSC3=C(C#N)C(c4cccs4)CC(=O)N3C2)cc1 (stereo not given)	1.5	-10.8	35.6*	9.1	-13.4	-0.1
O=C(Nc1ccc(-c2nc3ccccc3o2)cc1)c1ccc2c(c1)OCO2	3.0	17.8*	0.5	1.2	3.6	-4.2
C#CCOCCOCCOCCNc1nc(N2CCN(C(=O)[C@H](CCCCN)n3cc([C@@H](N)C(C)CC)nn3)CC2)nc(N2CCN(C(=O)[C@H](Cc3cc4ccccc4[nH]3)n3cc([C@@H](N)CC(C)C)nn3)CC2)n1 (stereo not given in full)	-2.6	4.3	45.0*	22.6	49.5*	5.9
COC(=O)c1ccc(-c2ccco2)n1Cc1ccccc1Cl	-0.7	3.9	48.8*	6.6	2.0	4.6
CC(C)C(=O)Nc1ccc(-c2nnc(-c3ccccc3)o2)cc1	·	0.0	-2.6	9.3	-0.8	·
N=C1CCCC1C(=S)SCCC(N)=O (stereo not given)	·	·	1.3	-10.1	3.8	·
N#CC1=C(N)Oc2cc(N)ccc2C1c1ccsc1 (stereo not given)	2.1	4.0	-2.7	4.5	3.9	11.8
Nc1nc(SCC(=O)c2cccs2)n[nH]1	0.2	2.6	7.9	-11.3	38.7*	-3.4
O=C(OCCNc1ccc(C(F)(F)F)cc1[N+](=O)[O-])c1cc2ccccc2oc1=O	-0.9	5.7	95.0*	·	176.6	9.5
COc1ccc(C(=O)Nc2ccc(-c3nnn(CC(=O)N4CCN(C(=O)c5ccco5)CC4)n3)cc2)cc1	1.7	0.6	79.9*	11.5	7.4	0.3
CCN1CCN(CCCNC(=O)c2ccc(CS(=O)c3ccc(Br)cc3)o2)CC1 (stereo not given)	-0.6	-1.9	3.7	-2.3	-4.5	1.8
NC(=O)C1=C(N=C2CCCCC2)CCCC1	·	5.0	53.2*	2.8	-1.4	·
CN(C(=O)c1cccc(NC(=O)Cc2cccc(NC(=O)C3CCCN(C(=O)CCc4ccccc4)C3)c2)c1)C1CCC1 (stereo not given)	·	-0.6	-1.9	0.4	2.0	·
